Laboratory results published in ChEMBL document CHEMBL4689842, “EUbOPEN Chemogenomics Library wave 1” (2021).
Where “and” joins values, the source holds several entries; their conditions need not be identical. Equal values may be shown once.

Tested on: U2OS
Assay: Multiplex assay against U2OS
Type: toxicity, cell-based
Conditions: human
In short: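 On a CQ1 microscope at 37°C and 5% CO2, live cells were imaged after compound addition. They had been stained at seeding with Hoechst33342, BioTracker Green Microtubule Cytoskeleton Dye, MitoTracker Red and Annexin V Alexa Fluor 680. CellPathfinder machine-learning gating assigned cells to Hoechst high-intensity objects or normal cells, normal cells to healthy, pyknosed or fragmented nuclei, and pyknosed cells to mitotic or apoptotic. Tubulin, mitochondrial-mass and membrane-permeability phenotypes are per cents of healthy-nucleus cells.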

[1] = 12 h, 1 µM, compound concentration 1 uM, replicate 1
[2] = 12 h, 1 µM, compound concentration 1 uM, replicate 2
[3] = 12 h, 10 µM, compound concentration 10 uM, replicate 1
[4] = 12 h, 10 µM, compound concentration 10 uM, replicate 2
[5] = 24 h, 1 µM, compound concentration 1 uM, replicate 1
[6] = 24 h, 1 µM, compound concentration 1 uM, replicate 2
[7] = 24 h, 10 µM, compound concentration 10 uM, replicate 1
[8] = 24 h, 10 µM, compound concentration 10 uM, replicate 2
[9] = 48 h, 1 µM, compound concentration 1 uM, replicate 1
[10] = 48 h, 1 µM, compound concentration 1 uM, replicate 2
[11] = 48 h, 10 µM, compound concentration 10 uM, replicate 1
[12] = 48 h, 10 µM, compound concentration 10 uM, replicate 2

## Cc1c[nH]c2nccc(Oc3c(F)cc(Nc4cc(Cl)nc(N)n4)cc3F)c12 [BAY-549]
[1]
  Population Apoptotic (%): 47%
  Population Fragmented Nuclei (%): 15%
  Population Healthy Nuclei (%): 66%
  Population Hoechst High Intensity Objects (%): 6%
  Population Membrane Permeable-Phenotype (%): 15%
  Population Mitochondria Different-Phenotype (%): 12%
  Population Mitotic Cells (%): 52%
  Population Normal (%): 93%
  Population Pyknosed Nuclei (%): 18%
  Population Tubulin-Different-Phenotype (%): 21%
  Total Cell Count: 200
[2]
  Population Apoptotic (%): 44%
  Population Fragmented Nuclei (%): 12%
  Population Healthy Nuclei (%): 73%
  Population Hoechst High Intensity Objects (%): 5%
  Population Membrane Permeable-Phenotype (%): 4%
  Population Mitochondria Different-Phenotype (%): 6%
  Population Mitotic Cells (%): 55%
  Population Normal (%): 94%
  Population Pyknosed Nuclei (%): 14%
  Population Tubulin-Different-Phenotype (%): 12%
  Total Cell Count: 68
[3]
  Population Apoptotic (%): 48%
  Population Fragmented Nuclei (%): 20%
  Population Healthy Nuclei (%): 59%
  Population Hoechst High Intensity Objects (%): 9%
  Population Membrane Permeable-Phenotype (%): 12%
  Population Mitochondria Different-Phenotype (%): 19%
  Population Mitotic Cells (%): 52%
  Population Normal (%): 90%
  Population Pyknosed Nuclei (%): 20%
  Population Tubulin-Different-Phenotype (%): 16%
  Total Cell Count: 136
[4]
  Population Apoptotic (%): 40%
  Population Fragmented Nuclei (%): 17%
  Population Healthy Nuclei (%): 65%
  Population Hoechst High Intensity Objects (%): 6%
  Population Membrane Permeable-Phenotype (%): 7%
  Population Mitochondria Different-Phenotype (%): 10%
  Population Mitotic Cells (%): 60%
  Population Normal (%): 93%
  Population Pyknosed Nuclei (%): 17%
  Population Tubulin-Different-Phenotype (%): 10%
  Total Cell Count: 62
[5]
  Population Apoptotic (%): 37%
  Population Fragmented Nuclei (%): 13%
  Population Healthy Nuclei (%): 70%
  Population Hoechst High Intensity Objects (%): 3%
  Population Membrane Permeable-Phenotype (%): 9%
  Population Mitochondria Different-Phenotype (%): 10%
  Population Mitotic Cells (%): 62%
  Population Normal (%): 96%
  Population Pyknosed Nuclei (%): 16%
  Population Tubulin-Different-Phenotype (%): 18%
  Total Cell Count: 226
[6]
  Population Apoptotic (%): 46%
  Population Fragmented Nuclei (%): 8%
  Population Healthy Nuclei (%): 71%
  Population Membrane Permeable-Phenotype (%): 5%
  Population Mitochondria Different-Phenotype (%): 7%
  Population Mitotic Cells (%): 53%
  Population Pyknosed Nuclei (%): 20%
  Total Cell Count: 77
[7]
  Population Apoptotic (%): 59%
  Population Fragmented Nuclei (%): 25%
  Population Healthy Nuclei (%): 53%
  Population Hoechst High Intensity Objects (%): 8%
  Population Membrane Permeable-Phenotype (%): 12%
  Population Mitochondria Different-Phenotype (%): 19%
  Population Mitotic Cells (%): 40%
  Population Normal (%): 91%
  Population Pyknosed Nuclei (%): 21%
  Population Tubulin-Different-Phenotype (%): 16%
  Total Cell Count: 135
[8]
  Population Apoptotic (%): 71%
  Population Fragmented Nuclei (%): 12%
  Population Healthy Nuclei (%): 62%
  Population Hoechst High Intensity Objects (%): 5%
  Population Membrane Permeable-Phenotype (%): 11%
  Population Mitochondria Different-Phenotype (%): 20%
  Population Mitotic Cells (%): 28%
  Population Normal (%): 94%
  Population Pyknosed Nuclei (%): 25%
  Population Tubulin-Different-Phenotype (%): 20%
  Total Cell Count: 59
[9]
  Population Apoptotic (%): 60%
  Population Healthy Nuclei (%): 64%
  Population Hoechst High Intensity Objects (%): 2%
  Population Membrane Permeable-Phenotype (%): 8%
  Population Mitochondria Different-Phenotype (%): 13%
  Population Mitotic Cells (%): 39%
  Population Normal (%): 97%
  Population Pyknosed Nuclei (%): 19%
  Population Tubulin-Different-Phenotype (%): 20%
  Total Cell Count: 302
[10]
  Population Apoptotic (%): 66%
  Population Fragmented Nuclei (%): 15%
  Population Healthy Nuclei (%): 73%
  Population Hoechst High Intensity Objects (%): 0%
  Population Membrane Permeable-Phenotype (%): 11%
  Population Mitochondria Different-Phenotype (%): 20%
  Population Mitotic Cells (%): 33%
  Population Normal (%): 99%
  Population Pyknosed Nuclei (%): 11%
  Population Tubulin-Different-Phenotype (%): 28%
  Total Cell Count: 106
[11]
  Population Apoptotic (%): 60%
  Population Fragmented Nuclei (%): 34%
  Population Healthy Nuclei (%): 41%
  Population Hoechst High Intensity Objects (%): 5%
  Population Membrane Permeable-Phenotype (%): 17%
  Population Mitochondria Different-Phenotype (%): 46%
  Population Mitotic Cells (%): 40%
  Population Normal (%): 94%
  Population Pyknosed Nuclei (%): 24%
  Population Tubulin-Different-Phenotype (%): 19%
  Total Cell Count: 132
[12]
  Population Apoptotic (%): 76%
  Population Fragmented Nuclei (%): 12%
  Population Healthy Nuclei (%): 63%
  Population Hoechst High Intensity Objects (%): 8%
  Population Membrane Permeable-Phenotype (%): 25%
  Population Mitochondria Different-Phenotype (%): 51%
  Population Mitotic Cells (%): 23%
  Population Normal (%): 91%
  Population Pyknosed Nuclei (%): 23%
  Population Tubulin-Different-Phenotype (%): 28%
  Total Cell Count: 60

## Cc1cc(C)c(-n2ccn3nc(-c4cccnc4)cc23)cc1NC(=O)c1cc(C#N)cc(S(F)(F)(F)(F)F)c1 [BAY-826]
[1]
  Population Apoptotic (%): 68% and 80%
  Population Fragmented Nuclei (%): 11% and 8%
  Population Healthy Nuclei (%): 75% and 87%
  Population Hoechst High Intensity Objects (%): 4%
  Population Membrane Permeable-Phenotype (%): 45% and 44%
  Population Mitochondria Different-Phenotype (%): 41% and 26%
  Population Mitotic Cells (%): 31% and 20%
  Population Normal (%): 95%
  Population Pyknosed Nuclei (%): 13% and 5%
  Population Tubulin-Different-Phenotype (%): 99% and 93%
  Total Cell Count: 168 and 105
[2]
  Population Apoptotic (%): 75% and 78%
  Population Fragmented Nuclei (%): 13% and 15%
  Population Healthy Nuclei (%): 81% and 69%
  Population Hoechst High Intensity Objects (%): 11% and 12%
  Population Membrane Permeable-Phenotype (%): 36% and 35%
  Population Mitochondria Different-Phenotype (%): 27% and 79%
  Population Mitotic Cells (%): 25% and 21%
  Population Normal (%): 88% and 87%
  Population Pyknosed Nuclei (%): 15%
  Population Tubulin-Different-Phenotype (%): 68% and 100%
  Total Cell Count: 85
[5]
  Population Apoptotic (%): 50% and 85%
  Population Fragmented Nuclei (%): 9%
  Population Healthy Nuclei (%): 82% and 53%
  Population Hoechst High Intensity Objects (%): 5%
  Population Membrane Permeable-Phenotype (%): 36% and 51%
  Population Mitochondria Different-Phenotype (%): 44% and 78%
  Population Normal (%): 94%
  Population Tubulin-Different-Phenotype (%): 63%
  Total Cell Count: 134 and 155
[6]
  Population Apoptotic (%): 80% and 70%
  Population Fragmented Nuclei (%): 19% and 10%
  Population Healthy Nuclei (%): 50% and 78%
  Population Hoechst High Intensity Objects (%): 13% and 9%
  Population Membrane Permeable-Phenotype (%): 56% and 28%
  Population Mitotic Cells (%): 19% and 30%
  Population Normal (%): 87% and 90%
  Population Pyknosed Nuclei (%): 29% and 11%
  Population Tubulin-Different-Phenotype (%): 100% and 48%
  Total Cell Count: 100 and 98
